An excerpt weighted towards active compounds, which were near 2.9% of everything screened.
TRPC6 act – mouse TRPC6 channel activators, primary screen, cell-based, HEK293, membrane potential dye; HEK293-TRPC6 membrane potential dye fluorescence; stronger effect = higher value; B-score at 10 µM; 310,000 tested, 0.13% active; Short transient receptor potential channel 6 (Mus musculus), Q61143; AID 2550, 2010;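 active = B-score of the integrated fluorescence ratio above library mean plus 3 SD, and starting fluorescence ratio within library mean plus 5 SD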;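 also: higher score means more depolarization so channel activation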
TRPC4 potent – positive allosteric modulators of TRPC4, primary screen, cell-based, mouse TRPC4beta, HEK293 mu-opioid, Fluo-4 calcium. Short transient receptor potential channel 4 (Mus musculus), Q9QUQ5. DAMGO EC20, Fluo-4 Ca2+ flux; stronger effect = higher value. B-score at 10 µM. 310,000 tested, 0.42% active;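 active = B-score of calcium response area above 5 SD of library B-scores, with initial fluorescence ratio within 5 SD of library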;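 also: B-score of integrated fluorescence ratio over time as area under calcium response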
Kir21 block – inhibitors of mouse Kir2.1 inward-rectifier potassium channel; B-score at 10 µM; HEK293-Kir2.1, FluxOR thallium flux fluorescence; stronger effect = lower value; 310,000 tested, 0.85% active;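 active = fluorescence ratio B-score at or below minus 3 SD of library scores, with starting-brightness B-score within 2 SD, cut at about -4.2 in these data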;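 also: channel flux triggered by added potassium and thallium sulfate stimulus; B-score of peak minus minimum fluorescence over baseline after thallium stimulus; more negative B-score means stronger Kir2.1 block with less thallium influx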
Target sequence (P35561 whole entry, looked up): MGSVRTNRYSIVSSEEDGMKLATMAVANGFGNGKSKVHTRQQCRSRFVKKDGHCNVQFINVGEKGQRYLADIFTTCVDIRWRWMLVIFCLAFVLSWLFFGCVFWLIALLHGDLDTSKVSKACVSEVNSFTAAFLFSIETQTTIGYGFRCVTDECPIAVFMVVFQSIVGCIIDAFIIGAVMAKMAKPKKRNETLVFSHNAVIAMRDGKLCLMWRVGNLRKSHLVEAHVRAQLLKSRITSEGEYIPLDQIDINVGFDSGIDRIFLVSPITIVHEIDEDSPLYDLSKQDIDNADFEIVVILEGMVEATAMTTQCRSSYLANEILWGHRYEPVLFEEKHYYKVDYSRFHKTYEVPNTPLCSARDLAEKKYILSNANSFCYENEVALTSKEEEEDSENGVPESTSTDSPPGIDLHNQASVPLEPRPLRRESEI
TRPC4 block – inhibitors of mouse TRPC4 channel, primary screen, Fluo4 calcium, HEK293 TRPC4beta/mu-opioid cells. Short transient receptor potential channel 4 (Mus musculus), Q9QUQ5. DAMGO-evoked Fluo4 calcium flux; stronger effect = lower value. B-score at 10 µM. 300,000 tested, 0.39% active. AID 2247, 2010;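 active = B-score over 3 SD under the library average, no early fluorescence shift, positive overall ratio signal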
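Signal: kinetic Fluo4 fluorescence imaging of calcium influx. Material: stable TRPC4beta/mu-opioid receptor HEK293 cells. Probe or stimulus: DAMGO in two steps, submaximal then maximal.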
TRPC6 inh – mouse TRPC6 channel inhibitors, primary screen, cell-based, HEK293, membrane potential dye; B-score at 10 µM; 310,000 tested, 1.1% active; ACh-evoked depolarization; stronger effect = lower value; Short transient receptor potential channel 6 (Mus musculus), Q61143;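 active = B-score under library mean minus 3 SD, initial fluorescence not abnormally high, positive integrated signal ratio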;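 also: B-score derived from integrated fluorescence ratio over the kinetic read; more negative B-score means stronger inhibition of depolarization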
TRPC4 act – activators of mouse TRPC4 channel, primary screen, Fluo4 calcium, HEK293 TRPC4beta/mu-opioid cells; Short transient receptor potential channel 4 (Mus musculus), Q9QUQ5; Fluo4 calcium fluorescence; stronger effect = higher value; B-score at 10 µM; 310,000 tested, 0.49% active; AID 2237, 2010;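 active = B-score above 5 SD of library B-scores, and initial fluorescence ratio not above library mean plus 5 SD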;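 also: positive B-score marks a calcium rise read as TRPC4 activation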
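Assay system: HEK293 cells stably co-expressing mouse TRPC4beta and mu-opioid receptor / Timing: Fluo4 dye loading 45 min at room temperature, 110 s recording / Signal: Fluo4 calcium-sensitive dye fluorescence, kinetic, 1 Hz baseline / Read-out: integrated baseline-normalised fluorescence ratio, converted to per-well B score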
HEK293 TRPC6 ctr – parental HEK293 membrane potential modulation, confirmation, counter-screen for TRPC6 modulator project, cell-based. shares compounds with TRPC6 inh. membrane potential dye fluorescence. membrane potential signal change, % at 10 µM. 2,400 tested, 51% active. AID 488924, 2010;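 active = membrane potential signal moves up or down beyond 5 SD from buffer-only wells, on both duplicate plates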
HEK293 MPD ctr 2 – parental HEK293 nonspecific activity of TRPC6 modulators, second screen; shares compounds with TRPC6 inh; membrane potential dye fluorescence; after compound, maximal acetylcholine stimulation; inhibition, % at 10 µM; 2,400 tested, 14% active;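 active = membrane potential signal drops by more than 5 SD from the mean control signal, in both duplicate plates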;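 also: plate controls were acetylcholine ECmax control wells for no effect and buffer only wells for full effect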
TRPC4 ctr mod – TRPC4 modulation by TRPC6 hit compounds, confirmation, selectivity assay for TRPC6 modulator project, cell-based, HEK293 TRPC4/mu-opioid, membrane potential dye, mouse | 2,400 tested, 69% active | shares compounds with TRPC6 inh | membrane potential fluorescence | percent change from control (negative = decrease, positive = increase), % at 10 µM | AID 488927, 2010;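 active = membrane potential signal moved up or down beyond 5 SD of buffer control wells, in both duplicate plates, actives on both sides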;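 also: plate controls were assay buffer wells for no effect and DAMGO maximal-effect wells for full effect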
TRPC4/MOR inh 2 – mouse TRPC4 off-target activity of TRPC6 modulators, second screen; shares compounds with TRPC6 inh; HEK293 TRPC4/mu-opioid, membrane potential dye fluorescence; stimulated with maximal-effect DAMGO; inhibition, % at 10 µM; 2,400 tested, 55% active;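 active = drop in membrane potential signal beyond 5 SD of the control wells in both duplicate plates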;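 also: TRPC4 counter screen for TRPC6 hits run under conditions tuned for TRPC6 not TRPC4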
TRPC6 block conf – mouse TRPC6 channel inhibitors, confirmation, HEK293 cells, membrane potential dye, duplicate | shares compounds with TRPC6 inh | ACh-evoked depolarization | inhibition, % at 10 µM | 3,300 tested, 43% active | AID 488960, 2010;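 active = fluorescence ratio falls more than 5 SD below the full-stimulation control mean, in both duplicate runs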;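 also: integrated fluorescence ratio of peak minus minimum over baseline after agonist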
TRPC6 act conf – mouse TRPC6 channel activators, confirmation, HEK293 cells, membrane potential dye, duplicate | shares compounds with TRPC6 inh | HEK293-TRPC6 membrane potential dye fluorescence, FDSS | activation, % at 10 µM | 2,800 tested, 11% active | AID 488961, 2010;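 active = ratio signal rise beyond 5 SD above unstimulated control wells' mean, seen in both duplicate runs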;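 also: plate controls were buffer EC0 wells for no effect and acetylcholine ECmax response for full effect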
* hit, by the source's call; i = inactive; · = no result shown.

SMILES	TRPC6 act	TRPC4 potent	Kir21 block	TRPC4 block	TRPC6 inh	TRPC4 act	HEK293 TRPC6 ctr	HEK293 MPD ctr 2	TRPC4 ctr mod	TRPC4/MOR inh 2	TRPC6 block conf	TRPC6 act conf
O=C(COc1ccc(Cl)cc1)N(c1ccccc1Cl)C1CN2CCC1CC2 (stereo unspecified)	i	i	-1.31	i	-5.26*	i	131.5%*	i	26.0%*	51.5%*	i	·
O=[N+]([O-])c1ccc(N2CCCC2)c2ncccc12	i	i	-0.57	i	i	i	·	·	·	·	·	·
C/C(CC(c1ccccc1)c1c(O)c2ccccc2oc1=O)=N\Nc1ccc([N+](=O)[O-])cc1[N+](=O)[O-] (stereo unspecified)	i	i	-0.69	i	i	i	·	·	·	·	·	·
Cc1nonc1OCCNCCNc1ccc([N+](=O)[O-])c2cccnc12	i	i	1.15	i	-5.14*	i	-179.5%*	i	-37.5%*	75.0%*	48.0%*	i
Cc1ccc(Cc2c(C)nc3nc(SCC(=O)N4CCC5(CC4)OCCO5)nn3c2C)cc1	13.4*	i	0.05	i	-10.7*	i	183.5%*	i	32.0%*	38.5%*	46.5%*	152.5%*
COc1cc2c(cc1OC)-c1c3c(cc4c1[C@@H](C2)N(C)CC4)OCO3	i	i	-0.38	i	-8.03*	i	-194.5%*	76.0%*	-35.0%*	52.5%*	56.0%*	i
Cc1ccccc1Cc1c(C)nc2nc(SCC(=O)N3CCC4(CC3)OCCO4)nn2c1C	i	i	0.05	i	i	i	·	·	·	·	·	·
CCCCCSc1cc(OC)c(CCNC)cc1OC	i	i	-8.94*	i	-6.03*	i	i	i	12.5%*	28.5%*	i	i
CN(CCc1ccccc1)Cc1c[nH]c2ccccc12	i	i	-0.64	i	i	i	·	·	·	·	·	·
COc1cccc(CNCCc2ccc(F)cc2)c1	i	i	0.04	i	i	i	·	·	·	·	·	·
c1ccc(P(c2ccccn2)c2ccccn2)cc1	i	i	0.27	i	i	i	·	·	·	·	·	·
Cc1cc(C)c2c(ccc3cccc[n+]32)c1	i	i	0.25	i	-7.62*	i	-260.0%*	96.0%*	-39.5%*	59.5%*	69.0%*	i
CC1CN(c2cc([N+](=O)[O-])ccc2Cl)CC(C)N1 (stereo unspecified)	i	i	-0.44	i	i	i	·	·	·	·	·	·
Cc1ccc(-c2nc3ccccc3c(=O)n2-c2cccc(C)n2)cc1	i	i	-0.16	i	-6.01*	i	i	i	i	i	i	i
CN1CCN(c2ccc([N+](=O)[O-])cc2Cl)CC1	i	27*	-2.15	i	i	i	·	·	·	·	·	·
CC1CN=C(Nc2ccc(F)c(Cl)c2)S1 (stereo unspecified)	i	i	1.23	i	i	i	·	·	·	·	·	·
O=c1[nH]c(=O)n(Cc2ccccc2Cl)c(O)c1/C=C1/C=CC=N1	i	i	0.77	i	i	i	·	·	·	·	·	·
O=C1C2CCCN2C(c2cccnc2)N1c1ccc(Cl)c(Cl)c1 (stereo unspecified)	i	i	-0.25	i	i	i	·	·	·	·	·	·
CN1CCC(N(C)c2nc(-c3ccccc3)nc3ccccc23)CC1	i	15*	-0.98	i	-7.61*	i	-305.5%*	87.5%*	-54.0%*	65.5%*	74.5%*	i
CC1(C(O)(C#CCN2CCCCC2)c2ccccc2)CCCC1 (stereo unspecified)	i	i	-1.01	i	-7.06*	i	141.5%*	105.5%*	26.5%*	44.5%*	91.0%*	·
COc1cccc(-c2nn(CCC#N)cc2C(=O)Nc2ccccc2Cl)c1	i	i	-0.97	i	i	i	·	·	·	·	·	·
Nc1ccccc1C(=O)OCC(=O)c1ccc2c(c1)OCCO2	i	i	-1.92	i	i	i	·	·	·	·	·	·

Bioassay records deposited in PubChem BioAssay by Johns Hopkins Ion Channel Center.
